Measured values published in article PMC2095803 (Nucleic Acids Research, 2007).

What was measured:
Bst DNA polymerase [1] = molecular target: T1, Bst DNA polymerase (Geobacillus stearothermophilus, UniProt P52026); experiment: Oligonucleotide template assay; assay type: biochemical, Bacillus stearothermophilus; details: for Incorporation: Bst, five-base poly-thymidine template, high concentrations (100 μM)
T1 sequence (P52026 289-876 limits assumed): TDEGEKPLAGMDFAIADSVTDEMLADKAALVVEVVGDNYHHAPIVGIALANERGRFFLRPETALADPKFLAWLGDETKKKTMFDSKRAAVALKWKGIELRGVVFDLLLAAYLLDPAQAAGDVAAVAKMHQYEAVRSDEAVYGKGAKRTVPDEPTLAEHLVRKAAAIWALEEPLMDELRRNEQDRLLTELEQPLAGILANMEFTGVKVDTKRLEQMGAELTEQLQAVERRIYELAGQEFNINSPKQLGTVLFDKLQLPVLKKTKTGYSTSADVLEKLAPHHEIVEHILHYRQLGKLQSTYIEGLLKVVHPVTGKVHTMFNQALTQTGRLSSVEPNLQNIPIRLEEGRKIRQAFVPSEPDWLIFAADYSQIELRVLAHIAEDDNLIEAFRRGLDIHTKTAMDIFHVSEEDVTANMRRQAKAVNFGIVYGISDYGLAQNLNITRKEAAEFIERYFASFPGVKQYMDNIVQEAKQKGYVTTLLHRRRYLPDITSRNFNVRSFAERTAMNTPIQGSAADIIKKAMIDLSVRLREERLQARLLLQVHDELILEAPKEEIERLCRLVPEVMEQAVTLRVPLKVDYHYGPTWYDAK

[2] = UV deprotection studies of 5′-O-TBS derivatives; assay type: physicochemical; details: for DT1/2 (deprotection half-life time) at 302 nm / DT1/2 (deprotection half-life time) at 365 nm: 1 mM in methanol, 0.5 mW transilluminator, triplicate
Outline: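 The test compound, in methanol at 1 mM in a scintillation vial, was irradiated with a 0.5 mW transilluminator at 302 or 365 nm. Aliquots taken at time intervals went to reverse-phase HPLC to follow loss of starting material and appearance of the deprotected product (loss of the 2-nitrobenzyl group). DT1/2 is the time at 50% deprotection, read from kinetic plots. Each compound was run in triplicate.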

[3] = molecular target: T2, Vent(exo−) DNA polymerase (Thermococcus litoralis, UniProt P30317, D141A/E143A); details: screening with eight different DNA polymerases; cited from earlier work
T2 sequence (P30317 with tags, fused parts or gaps D141A/E143A): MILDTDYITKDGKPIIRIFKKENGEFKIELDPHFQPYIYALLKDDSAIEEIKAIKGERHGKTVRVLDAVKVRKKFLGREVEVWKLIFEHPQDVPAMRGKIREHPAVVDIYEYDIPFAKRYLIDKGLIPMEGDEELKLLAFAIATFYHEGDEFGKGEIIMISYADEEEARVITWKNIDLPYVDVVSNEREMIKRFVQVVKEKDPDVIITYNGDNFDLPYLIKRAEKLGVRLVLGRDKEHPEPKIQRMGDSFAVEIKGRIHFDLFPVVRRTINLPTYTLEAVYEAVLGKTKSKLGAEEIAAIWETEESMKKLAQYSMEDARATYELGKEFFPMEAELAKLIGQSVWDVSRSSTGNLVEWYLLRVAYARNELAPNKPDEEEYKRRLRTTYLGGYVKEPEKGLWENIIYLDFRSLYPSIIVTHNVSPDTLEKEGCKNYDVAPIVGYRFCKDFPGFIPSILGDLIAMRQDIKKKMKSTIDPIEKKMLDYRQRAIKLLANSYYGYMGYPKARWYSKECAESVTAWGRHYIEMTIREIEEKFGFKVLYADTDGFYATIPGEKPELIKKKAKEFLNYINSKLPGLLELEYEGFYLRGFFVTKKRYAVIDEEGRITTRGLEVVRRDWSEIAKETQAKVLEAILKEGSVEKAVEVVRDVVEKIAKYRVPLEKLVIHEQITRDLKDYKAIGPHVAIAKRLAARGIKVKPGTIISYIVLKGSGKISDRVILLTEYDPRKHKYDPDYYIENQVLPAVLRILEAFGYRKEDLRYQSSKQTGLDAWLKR

Bst DNA polymerase [4] = molecular target: T1, Bst DNA polymerase; experiment: PEP; assay type: biochemical, Bacillus stearothermophilus
[5] = molecular target: T3, DeepVent(exo−) DNA polymerase (Pyrococcus sp. GB-D, UniProt Q51334, D141A/E143A); experiment: PEP; assay type: biochemical, Pyrococcus species GB-D
T3 sequence (Q51334 with tags, fused parts or gaps D141A/E143A): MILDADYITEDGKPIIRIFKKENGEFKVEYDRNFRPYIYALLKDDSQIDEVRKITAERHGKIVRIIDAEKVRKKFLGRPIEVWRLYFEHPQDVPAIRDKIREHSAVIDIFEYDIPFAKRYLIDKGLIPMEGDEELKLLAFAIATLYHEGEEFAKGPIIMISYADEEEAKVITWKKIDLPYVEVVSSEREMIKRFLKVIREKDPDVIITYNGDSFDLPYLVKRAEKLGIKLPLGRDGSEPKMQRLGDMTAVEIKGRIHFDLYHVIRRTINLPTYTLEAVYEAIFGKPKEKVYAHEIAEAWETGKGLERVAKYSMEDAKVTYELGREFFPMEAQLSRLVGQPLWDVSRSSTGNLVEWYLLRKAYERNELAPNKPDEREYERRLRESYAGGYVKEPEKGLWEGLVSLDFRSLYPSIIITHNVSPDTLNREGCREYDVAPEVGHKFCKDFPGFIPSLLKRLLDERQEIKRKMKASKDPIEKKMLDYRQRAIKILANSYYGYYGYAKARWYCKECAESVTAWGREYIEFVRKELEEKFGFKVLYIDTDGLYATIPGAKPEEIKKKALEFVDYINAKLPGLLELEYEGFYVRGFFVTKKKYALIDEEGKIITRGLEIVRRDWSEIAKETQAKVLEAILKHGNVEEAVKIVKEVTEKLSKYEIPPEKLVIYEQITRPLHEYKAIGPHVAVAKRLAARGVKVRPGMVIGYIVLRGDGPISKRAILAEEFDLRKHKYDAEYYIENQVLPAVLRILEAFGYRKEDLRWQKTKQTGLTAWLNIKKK

[6] = molecular target: T2, Vent(exo−) DNA polymerase; experiment: PEP; assay type: biochemical

Question: Which “Activity by DNA polymerase incorporation assays” value (Bst DNA polymerase [1]) does the source give for Nc1ncnc2c1ncn2[C@H]1C[C@H](OCc2ccccc2[N+](=O)[O-])[C@@H](COP(=O)(O)OP(=O)(O)OP(=O)(O)O)O1 [Ic, 3’-O-(2-Nitrobenzyl)-2’-deoxyadenosine-5’-triphosphate] here?
Answer: inactive

Question: And the Incorporation (Bst DNA polymerase [1])?
Answer: did not show significant incorporation

Question: With O=[N+]([O-])c1ccccc1CN(Cc1ccccc1[N+](=O)[O-])c1ncnc2c1ncn2[C@H]1C[C@H](O)[C@@H](COP(=O)(O)OP(=O)(O)OP(=O)(O)O)O1 [IIc, N^6, N^6-Bis-(2-nitrobenzyl)-2’-deoxyadenosine-5’-triphosphate] as the compound, how does the “Activity by DNA polymerase incorporation assays” value (Bst DNA polymerase [1]) read?
Answer: inactive

Question: And the Incorporation (Bst DNA polymerase [1])?
Answer: did not show significant incorporation

Question: Which results are given for CC(C)(C)[Si](C)(C)OC[C@H]1O[C@@H](n2cnc3c(NCc4ccccc4[N+](=O)[O-])ncnc32)C[C@@H]1O [IIIb, N^6-(2-Nitrobenzyl)-5’-O-tert-butyldimethylsilyl-2’-deoxyadenosine]?
Answer: DT1/2 (deprotection half-life time) at 302 nm [2]: 0.767 min; DT1/2 (deprotection half-life time) at 365 nm [2]: 2.4 min

Question: With C=CCO[C@H]1C[C@H](n2cnc3c(N)ncnc32)O[C@@H]1COP(=O)(O)OP(=O)(O)OP(=O)(O)O [3′-O-allyl-dATP] as the compound, how does the “Activity as polymerase substrate” value [3] read?
Answer: limited activity at high micromolar concentrations

Question: Which IC50 (Bst DNA polymerase [4]) does the source give for Nc1ncnc2c1ncn2[C@H]1C[C@H](O)[C@@H](COP(=O)(O)OP(=O)(O)OP(=O)(O)O)O1 [dATP, 2′-Deoxyadenosine triphosphate] here?
Answer: 1.2 ± 0.1 nM

Question: What about the IC50 [5] of the same compound?
Answer: 2.8 ± 0.2 nM

Question: What about the IC50 [6] of the same compound?
Answer: 1.6 ± 0.2 nM

Question: With CC(C)(C)[Si](C)(C)OC[C@H]1O[C@@H](n2cnc3c(N(Cc4ccccc4[N+](=O)[O-])Cc4ccccc4[N+](=O)[O-])ncnc32)C[C@@H]1O [IIb, N^6, N^6-Bis-(2-nitrobenzyl)-5’-O-tert-butyldimethylsilyl-2’deoxyadenosine] as the compound, how does the “Deprotection rate relative to compound Ib” value ([2]; faster than Ib at both deprotection wavelengths (302 and 365 nm)) read?
Answer: approximately 3 fold

Question: Which “DT1/2 (deprotection half-life time) at 302 nm” value [2] does the source give for CC(C)(C)[Si](C)(C)OC[C@H]1O[C@@H](n2cnc3c(N)ncnc32)C[C@@H]1OCc1ccccc1[N+](=O)[O-] [Compound Ib, 5’-O-tert-Butyldimethylsilyl-3’-O-(2-nitrobenzyl)-2’-deoxyadenosine] here?
Answer: 1 min

Question: What about the “DT1/2 (deprotection half-life time) at 365 nm” value [2] of the same compound?
Answer: 2.53 min
